Read-outs that look alike come from different tables or passages of the source.
Assays:
plasma GIP = assay: Plasma GIP after oral gavage in fasted mice; assay type: in vivo, mouse; conditions: 30 mg/kg oral, 30 min, overnight fasted mice
human GPR40 [1] = target: T1, human GPR40 (Homo sapiens, UniProt O14842); assay type: binding
human GPR40 [2] = target: T1, human GPR40; assay type: binding; remark: listed apart in the source
[3] = system: mouse colonic crypt cultures (WT); assay: Total GLP-1 release from primary colonic crypt cultures, WT mice; assay type: cell-based; conditions: 1 μM ligand, 2 h, relative to basal (vehicle)
Outline: (§1)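 Colonic crypts from male C57BL/6 littermates were collagenase-digested and seeded on Matrigel. […] Next day, cells were exposed to ligands for 2 h at 37 °C, in triplicate, in standard solution with 0.1% fatty-acid-free BSA and 10 mM glucose. Synthetic ligands were in DMSO; ALA was BSA-complexed at 6:1 molar. Total GLP-1 was measured by electrochemiluminescent immunoassay, expressed as fold over vehicle basal.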

PK experiments = conditions: mouse, in vivo, po, 30 mg/kg
human GPR40 [4] = target: T1, human GPR40; assay: IP turnover assay in transiently transfected COS-7 cells; assay type: cell-based; conditions: for Emax: COS-7, read-out: IP3 (in vitro) Emax
plasma GLP-1 = assay: Plasma total GLP-1 after oral gavage in fasted mice; assay type: in vivo, mouse; conditions: 30 mg/kg oral, 30 min, overnight fasted mice; vehicle about 5 pmol/L
human GPR40 [5] = target: T1, human GPR40; assay: cAMP accumulation assay in transiently transfected COS-7 cells; assay type: cell-based; conditions: for Stimulation of cAMP accumulation (in words): COS-7 transfected with GPR40
[6] = system: mouse colonic crypt cultures GPR40 (−/−); assay: Total GLP-1 release from primary colonic crypt cultures, Gpr40 KO mice; assay type: cell-based; conditions: 1 μM ligand, 2 h, relative to basal (vehicle)
Outline: as §1

[7] = phase-II studies, cited from earlier work

T1 sequence (O14842 whole entry): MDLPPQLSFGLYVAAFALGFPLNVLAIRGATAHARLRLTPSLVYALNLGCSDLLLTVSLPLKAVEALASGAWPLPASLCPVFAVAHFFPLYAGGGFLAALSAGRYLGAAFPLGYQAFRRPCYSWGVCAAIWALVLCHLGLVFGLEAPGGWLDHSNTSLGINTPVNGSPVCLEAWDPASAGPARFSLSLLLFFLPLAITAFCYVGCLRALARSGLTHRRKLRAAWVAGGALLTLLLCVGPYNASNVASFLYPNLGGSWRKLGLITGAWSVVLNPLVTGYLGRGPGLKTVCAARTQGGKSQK

Row | Compound | Plasma GIP, median of all experiments (plasma GIP; vehicle 53 pmol/L) [pmol/L] | Binding (in vitro) [3H]L358: positive or negative competitive binding (human GPR40 [1]) | IC50 (human GPR40 [1]) [µM] | Binding (in vitro) [3H]AM-1638: positive or negative competitive binding (human GPR40 [2]) | IC50 (human GPR40 [2]) [µM] | tGLP-1 (ex vivo) release, WT [3] [fold change] | Cmax (PK experiments) [µM] | EC50 (human GPR40 [4]) [µM] | Emax (human GPR40 [4]) [%] | Plasma GLP-1, median of all experiments (plasma GLP-1) [pmol/L] | Stimulation of cAMP accumulation (in words) (human GPR40 [5]) | cAMP potency, fold lower than the potency for IP-accumulation (human GPR40 [5]; cAMP EC50 versus IP EC50) [fold] | tGLP-1 (ex vivo) release, GPR40 (−/−) [6] [fold change] | EC50 (human GPR40 [5]) [µM] | Significance of plasma GIP increase (in words) (plasma GIP) | Effect on HbA1c ([7]; without signs of hypoglycemia) | Effect on plasma GLP-1 [7]
1 | COc1ccc(F)c(-c2ccc(COc3cccc([C@@H](CC(=O)O)C4CC4)c3)cc2C2=CCCC2(C)C)c1 [AM-1638] | 383 | (neg) | 0.026 | (pos) | 0.029 | 3.0 ± 0.54 | 11 | 0.0251 | 170 ± 14 | 29 | stimulated cAMP accumulation robustly | 7 | 1.1 ± 0.07 | – | – | – | –
2 | CC(C)c1noc(C2CCN(c3ncnc(Nc4ccc(S(C)(=O)=O)cc4F)c3[N+](=O)[O-])CC2)n1 [AR231453] | – | – | – | – | – | 4.7 ± 0.3 | – | – | – | – | – | – | – | – | – | – | –
3 | CC/C=C\C/C=C\C/C=C\C/C=C\C/C=C\C/C=C\CCC(=O)O [DHA, docosahexaenoic acid] | – | – | – | – | – | – | – | 12 | 56 ± 6 | – | not able to stimulate cAMP accumulation meaningfully | – | – | > 1000 | – | – | –
4 | Cc1cc(OCCCS(C)(=O)=O)cc(C)c1-c1cccc(COc2ccc3c(c2)OC[C@H]3CC(=O)O)c1 [TAK-875, fasiglifam] | – | (pos) | – | (neg) | – | 1.5 ± 0.08 | 2 | – | 98 ± 4 | 10.8 | no or very limited stimulation of cAMP production | – | 1.1 ± 0.12 | – | only increased plasma GIP significantly in one of the three experiments | decreased HbA1c as efficiently as sulfonylurea | no effect
